CHOP inh: inhibitors of CHOP promoter induction, primary screen, cell-based, unfolded protein response, luciferase reporter. inhibition, % at 10 µM. 220,000 compounds, 3.8% hits. CHO-K1 CHOP-promoter luciferase, tunicamycin-induced, 15-18 h. AID 2732, 2010;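 active means compounds that reduced the stress-induced luciferase reporter signal by more than about 70% of percent inhibition, limit read from the data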
XBP1 UPR activ: activators of adaptive XBP1 UPR arm, primary screen, cell-based, CHO-XBP1 luciferase reporter, luminescence, uHTS; IRE1-XBP1 UPR activation; percent of tunicamycin response, DMSO as zero; activation, % at 20 µM; AID 463104, 2010; 330,000 compounds, 0.33% hits;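 active means versus positive control, 20 µM dose yields 30% or more activation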
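Material: CHO-XBP1 cells stably carrying IRE1-XBP1-driven luciferase reporter / Amount: 1000 cells per well / Compound: 20 µM, 1% DMSO / Times: 6 h treatment, 37 °C / Detection: luciferase luminescence / Measure: % activation of reporter signal versus tunicamycin and DMSO controls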
TLR4-MyD88 BLA: inhibitors of TLR4-MyD88 association in cells, primary screen, cell-based, HeLa CL3-4, BLA complementation, FRET ratio; Toll-like receptor 4 (Homo sapiens) + Myeloid differentiation primary response protein …; inhibition, % at 8.4 µM; HeLa CL3-4 TLR4/MyD88 BLA complementation; AID 861, 2007; 200,000 compounds, 0.18% hits; in the data active means inhibition above about 25%
TLR9-MyD88 block: inhibitors of TLR9-MyD88 association in cells, primary screen, cell-based, CHO, BLA complementation, fluorescence; Toll-like receptor 9 (Homo sapiens) + Myeloid differentiation primary response protein …; 340,000 compounds, 0.21% hits; CCF4 FRET ratio; inhibition, % at 4.98 µM;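 active means inhibition above the mean over all tested compounds plus 3 SD, cut at about 21% in these data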
UPR CHOP act: activators of apoptotic CHOP UPR arm, primary screen, cell-based, CHO-CHOP luciferase reporter, luminescence, uHTS; 330,000 compounds, 0.34% hits; activation, % at 10 µM; UPR activation; percent of tunicamycin response over DMSO baseline; AID 449763, 2010;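 active means at 10 µM dose, activation of 40% or more, normalized to positive control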
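measured by = luciferase luminescence | assay system = CHO-CHOP cells, stable luciferase reporter of PERK-eIF2a-CHOP signalling | amount = 500 reporter cells seeded per well | timing = 6 h compound exposure at 37 °C after overnight seeding | controls = positive tunicamycin 10 µg/mL, negative DMSO alone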
NOD2-RIPK2 inh: NOD2-RIPK2 binding disruptors in cells, primary screen, fluorescence, CHO cells, BLA complementation. Receptor-interacting serine/threonine-protein kinase 2 (Homo sapiens), O43353. CCF4 ratio. inhibition, % at 4.98 µM. 360,000 compounds, 0.38% hits; in the data active means inhibition above about 21%
Target sequence (O43353 whole entry, looked up): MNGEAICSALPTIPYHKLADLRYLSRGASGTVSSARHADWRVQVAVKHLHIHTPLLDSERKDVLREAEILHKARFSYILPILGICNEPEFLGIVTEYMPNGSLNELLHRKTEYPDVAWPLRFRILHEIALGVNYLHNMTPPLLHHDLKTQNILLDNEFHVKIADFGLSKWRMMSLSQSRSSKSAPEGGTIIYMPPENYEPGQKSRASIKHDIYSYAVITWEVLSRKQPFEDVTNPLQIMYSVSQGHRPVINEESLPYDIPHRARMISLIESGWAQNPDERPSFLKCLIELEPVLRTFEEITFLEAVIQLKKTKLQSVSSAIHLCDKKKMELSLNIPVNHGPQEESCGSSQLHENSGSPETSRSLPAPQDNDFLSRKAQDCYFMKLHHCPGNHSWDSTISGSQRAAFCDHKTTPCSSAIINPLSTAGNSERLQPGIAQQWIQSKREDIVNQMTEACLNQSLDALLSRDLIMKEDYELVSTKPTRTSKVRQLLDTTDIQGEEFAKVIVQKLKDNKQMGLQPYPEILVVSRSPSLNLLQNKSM
Large screens that a line does not name were inactive. The sample as a whole holds a higher share of hits than the screen did.

COc1ccc(/C=C/CN2CCCC(CCC(=O)NCc3ccc(F)c(F)c3)C2)cc1 (stereo not drawn)	none
CN1C(C)(C)CC(=NO)CC1(C)C	none (no result: CHOP inh, XBP1 UPR activ, TLR4-MyD88 BLA, UPR CHOP act)
Cc1ccc2c(n1)CC(C)(C)CC2=O	none
Brc1ccc2ncnc(NCc3ccccc3)c2c1	CHOP inh 87
CC(=O)Nc1sc(N/N=C\c2ccc(O)cc2)nc1-c1cccs1	none (no result: TLR4-MyD88 BLA)
Cc1c(C(=O)Nc2ccc(-c3nnc4n3CCCCC4)cc2)oc2c1ccc1ccccc12	CHOP inh 95
Cc1nn(-c2nc(-c3ccco3)cc(C(F)(F)F)n2)c(C)c1Br	CHOP inh 73
COc1cccc(N2CCN(c3ncnc4c3cnn4-c3ccc(C)cc3C)CC2)c1	CHOP inh 98
Cc1ccc(C(=O)CSc2nc3ccccc3c(=O)[nH]2)cc1	none
O=C(NC(NNc1ccc([N+](=O)[O-])cc1)(C(F)(F)F)C(F)(F)F)c1ccc(Cl)cc1	CHOP inh 79
N#Cc1c(N)nc2c(c1-c1ccc3c(c1)OCO3)CCCCCC2	CHOP inh 86
Cc1cccc(C(=O)NC(C(=O)Nc2ccccc2N2CCOCC2)C(C)C)c1 (stereo not drawn)	none
Cc1ccc(Oc2nc3c(c(=O)n(Cc4ccccc4F)c(=O)n3C)n2C)cc1	CHOP inh 94
CCOC(=O)Cc1csc(NC(=O)c2cc(C)c(C)s2)n1	none (no result: CHOP inh, TLR4-MyD88 BLA)
O=C(Nc1ccc([N+](=O)[O-])cc1)Nc1ccc(N2CCOCC2)c2nonc12	CHOP inh 76
O=C1c2ccccc2C(=Nc2ccccc2)C1c1cccc(Br)c1 (stereo not drawn)	CHOP inh 72
COC(=O)/C(=N/Nc1ccccc1OC)N1CCCc2ccccc21	none (no result: TLR4-MyD88 BLA)
Cc1c(C(=O)Nc2nnc(SCc3ccccc3Cl)s2)cccc1[N+](=O)[O-]	CHOP inh 78
C[C@H]1CN([C@@H](C)CO)C(=O)CCCn2nncc2CO[C@@H]1CN(C)S(=O)(=O)c1cccc(F)c1	none (no result: CHOP inh, XBP1 UPR activ, TLR4-MyD88 BLA, UPR CHOP act)
O=C(O/N=C1\C(=O)N(c2ccccc2)c2ccccc21)C1CC1	CHOP inh 73
CCCCCCCCNC(=O)/C(C#N)=C/c1ccc(SC)cc1	CHOP inh 93
c1ccc(-c2nnc(-c3ccccc3)c(-c3c[nH]c4ccccc34)n2)cc1	none
Cc1ccc(CNS(=O)(=O)c2ccc(Cl)s2)cc1	none (no result: CHOP inh, XBP1 UPR activ, TLR4-MyD88 BLA, UPR CHOP act)
O=C(NCc1ccccn1)C1CC(c2ccc(F)cc2)=NO1 (stereo not drawn)	none
CC(C)(C)C1CCC(OC(=O)c2cncc(Br)c2)CC1 (stereo not drawn)	none
Cc1cc(Nc2cccc(F)c2)nc(NCc2ccccc2)n1	CHOP inh 71
CC1(C)C2CCC1(CS(=O)(=O)NCc1ccc(S(N)(=O)=O)cc1)C(=O)C2 (stereo not drawn)	none (no result: CHOP inh, TLR4-MyD88 BLA)
C[n+]1c2n(c3ccccc31)N=C(c1cc(C(C)(C)C)c(O)c(C(C)(C)C)c1)CS2	CHOP inh 72.8
CCOc1ccc(CNC2CCCCCCC2)cc1OC	none (no result: CHOP inh, TLR4-MyD88 BLA)
COc1ccc(CCNc2cc(N3CCN(C(=O)c4ccccc4F)CC3)ccc2[N+](=O)[O-])cc1OC	none
COc1ccc(NC(=S)N(CCc2c(C)[nH]c3ccc(C)cc23)Cc2cccs2)cc1	none
O=C(O)CNC(=O)c1ccc(NC(=O)/C(=C/c2ccccc2)NC(=O)c2ccco2)cc1	none (no result: CHOP inh, TLR4-MyD88 BLA)
O=C(O)c1cc([N+](=O)[O-])c(N2CCCC2)c([N+](=O)[O-])c1	none
O=C(/C(=N/N=C/c1ccc(O)c(O)c1O)c1ccccc1)c1ccccc1	CHOP inh 72.1
O=C(/C(Cl)=C/Nc1ccc(Br)cn1)C(F)(F)F	CHOP inh 87
Oc1ccc(-c2cn3ccccc3n2)cc1	none (no result: TLR4-MyD88 BLA)

Screens (PubChem BioAssay)
